What all share (type): functional
One experiment relates to Malme-3M. As to the kind of experiment: Antitumor activity against MALME-3M cell line. The settings on record: Homo sapiens. In a few lines: (§1)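 Drugs were screened against a panel of up to 60 human cancer cell lines. The end-point was LC50, the drug concentration lethal to 50% of the cancer cells. Values were expressed as log LC50 and plotted as mean graphs centred on the log of the panel-mean LC50. Bars to the right mark lines with lower log LC50 than the mean.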

In a further experiment the test system is LOX IMVI. As to the kind of experiment: Antitumor activity against LOX IMV cell line. Particulars: Homo sapiens, read-out: Log LC50 (the source's name) (converted). In a few lines: as §1
The nature of experiment [1]: Mean log10 LC50 was determined. In a few lines:
(§2)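 Screened against a panel of up to 60 human cancer cell lines. Read-out is LC50, the drug concentration lethal to 50% of the cells, expressed as log LC50. The mean log LC50 across the screened lines is the centre line of the mean graph. Each line's deviation from that mean is shown as a bar.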

The test system of a further experiment is SK-MEL-5. As to the kind of experiment: Antitumor activity against SK-MEL-5 cell line. Particulars: Homo sapiens. In a few lines:
as §2

Structures are written as SMILES. Where only a bound is given, the exact number is not on record here.

With `CC(=O)OC1CCn2c1nc1c2C(=O)C(C)=C(N2CC2)C1=O` (centres undefined), the LC50 (usually the concentration that kills 50% of the test population) in the experiment with Malme-3M was 55 nM; in the experiment with SK-MEL-5, under 10 nM. In addition, the CC50 in the experiment on LOX IMVI was under 10 nM. In experiment [1], this compound displayed a Mean log LC50 of -6.61.
